Screening results (PubChem)
Most compounds without a hit are left out; they make up all but 6.7% or so of the library.
T cruzi inh – blocks replication of Trypanosoma cruzi; 1.4% of 300,000 active; inhibition, % (concentration not given with the values); AID 1885; T. cruzi beta-gal in NIH3T3, luminescence, 90 h;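 active = mean inhibition across valid replicates above about 55%, limit read from the data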;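 note: signal also drops with host cell toxicity which is not excluded here; 0% = plate median of DMSO wells and 100% = zero luminescence signal; higher percent means less beta-gal luminescence so fewer parasites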
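Assay system: NIH/3T3 host cells with β-galactosidase reporter T. cruzi; input: 5,000 host fibroblasts per well; compound: single 50 nL compound addition per well in DMSO; timing: ≥90 h infection period, 3 h prior cell attachment; measured by: GalScreen β-gal luminescence, detergent lysis, 60 min; evaluation: percent inhibition of parasite-derived β-gal signal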
PREPL inhibitor – inhibitors of human prolyl oligopeptidase-like enzyme PREPL. Q4J6C6. recombinant PREPL, fluorescence polarization activity-based probe. inhibition, % at 5.96 µM. 0.68% of 320,000 active; in the data active = inhibition above about 43%;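 note: 0% = enzyme with DMSO and 100% = wells lacking enzyme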
Target sequence (Q4J6C6 whole entry, looked up): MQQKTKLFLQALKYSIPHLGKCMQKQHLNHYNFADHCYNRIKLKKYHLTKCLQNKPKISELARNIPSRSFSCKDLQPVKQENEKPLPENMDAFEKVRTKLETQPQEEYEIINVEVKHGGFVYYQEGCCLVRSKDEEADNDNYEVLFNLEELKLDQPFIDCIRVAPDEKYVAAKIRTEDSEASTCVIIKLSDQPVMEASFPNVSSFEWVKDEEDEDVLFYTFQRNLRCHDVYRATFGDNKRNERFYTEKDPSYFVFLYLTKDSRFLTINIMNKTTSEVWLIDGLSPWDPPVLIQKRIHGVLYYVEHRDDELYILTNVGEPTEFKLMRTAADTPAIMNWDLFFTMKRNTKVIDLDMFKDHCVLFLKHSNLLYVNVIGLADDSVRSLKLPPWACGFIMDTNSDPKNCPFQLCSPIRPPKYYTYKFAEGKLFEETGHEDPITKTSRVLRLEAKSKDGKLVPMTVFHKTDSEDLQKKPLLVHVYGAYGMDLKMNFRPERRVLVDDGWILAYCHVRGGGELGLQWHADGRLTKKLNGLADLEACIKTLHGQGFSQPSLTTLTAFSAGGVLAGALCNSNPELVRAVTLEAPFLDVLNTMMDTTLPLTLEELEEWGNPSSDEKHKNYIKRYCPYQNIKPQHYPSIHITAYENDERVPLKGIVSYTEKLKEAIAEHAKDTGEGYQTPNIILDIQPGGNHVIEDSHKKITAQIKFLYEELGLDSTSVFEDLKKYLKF
CHOP inhibitor – inhibitors of CHOP induction in ER stress response | CHO-K1 CHOP-promoter luciferase, tunicamycin-induced, 15-18 h | inhibition, % at 10 µM | 3.8% of 220,000 active | AID 2732;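 active = compounds that reduced the stress-induced luciferase reporter signal by more than about 70% of percent inhibition, limit read from the data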;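 note: 0% = tunicamycin plus vehicle and 100% = wells without tunicamycin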
CSC inhib – cancer stem cell inhibition; cancer stem cell-like cells viability, luminescence; inhibition, % at 7.5 µM; 1.1% of 300,000 active; AID 2717; in the data active = inhibition above about 75%; tested in HMLE shEcad cells
Beta cell apopt – blocks beta cell apoptosis | AID 435005 | 0.8% of 300,000 active | INS-1E cytokine-induced death, ATP luminescence, 48 h; percent of positive-control rescue, neutral wells zero | protection from apoptosis, % (test concentration not listed);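 active = Every replicate reaches about 75%, or at least half do and their mean reaches it too, limit read from the data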;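 note: 0% = cytokine-treated negative control wells and 100% = positive control rescue; higher means more ATP so stronger rescue from cytokine killing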
GRIN3A LBD mod – modulates the human NR3A ligand-binding domain; 2.5% of 340,000 active; NR3A LBD differential scanning fluorimetry, Tm shift; 0% = protein alone, 100% = glycine-bound protein; Tm shift relative to glycine control, % at 25 µM;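 active = melting temperature shift of at least 10% of the positive control shift, at one fixed dose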
* marks the source's active call; other numbers are inactive results; . = not tested or not shown.

SMILES	T cruzi inh	PREPL inhibitor	CHOP inhibitor	CSC inhib	Beta cell apopt	GRIN3A LBD mod
COc1ccccc1/C=C/C=c1\sc2nc(=O)c(Cc3ccccc3)nn2c1=O	-14	12	-11	19	-2	1
N#C/C(=C\c1cccc(OCC(=O)O)c1)c1nc2ccccc2[nH]1	-9	43	.	-4	6	0
N#Cc1ccc(C(=O)Nc2ccc([N+](=O)[O-])cc2)c(F)c1	-18	-10	-3	.	5	-1
O=C1c2ccc(Cl)cc2S(=O)(=O)c2cccc(C(=O)N3CCC(Cc4ccccc4)CC3)c21	.	20	.	123*	3	-6
O=C(Nc1nccs1)c1sc2ccccc2c1Cl	6	-60	24	40	20	-19
Cc1cccc(CSc2ccc3nnc(-c4cccnc4)n3n2)c1	19	14	15	-12	3	-2
CC(NC(=O)COC(=O)/C(=C/c1cccs1)c1cccs1)c1ccccc1 (centres undefined)	-29	-92	34	-3	4	0
O=C(OCc1ccccc1)c1cn(-c2ccccc2)nc1-c1ccncc1	57*	-3	-10	3	.	3
Cn1c(-c2c(N)n(C3CCCC3)c3nc4ccccc4nc23)nc2ccccc21	73*	7	70	68	1	9
O=C(O)CC1S/C(=N/N=C/C=C/c2ccccc2)NC1=O (centres undefined)	-10	9	21	-12	-7	0
CCN(CC)S(=O)(=O)c1ccc(NC(=O)Nc2cccc(C(F)(F)F)c2)cc1	76*	-23	55	83*	98*	31*
CCc1nn2c(N)c(/C=C3\C=Nc4ccccc43)c(=O)nc2s1	-9	11	-34	-6	-2	1
O=C1c2ccccc2S(=O)(=O)c2cc(N3CCc4ccccc4C3)ccc21	-7	4	.	-10	0	.
COc1ccc(-n2c(Cc3cccn3C)nnc2SCC(=O)Nc2cccc(NC(C)=O)c2)cc1	4	9	0	-11	-4	0
N#C/C(=C\c1ccc(-c2ccccc2[N+](=O)[O-])o1)C(=O)Nc1nc(-c2cccs2)cs1	-22	19	17	-15	1	12*
CCCCCCC(=O)NNC(=O)c1c(O)c2ccccc2n(CCC)c1=O	-10	-2	76*	22	3	-7
Cc1cc(C)n2nc(C(=O)OCC(=O)N3C(C)CCCC3C)nc2n1 (centres undefined)	-1	3	.	.	-11	0
O=C(CN1C(=O)S/C(=C\c2cc(Cl)c(O)c(Cl)c2)C1=O)Nc1ccccc1	24	6	.	35	-4	12*
CCOC(=O)c1sc(=S)n(C)c1NC(=O)c1cccc(Br)c1	-17	10	16	22	18	-1
COc1cccc(/C=N/n2c(CO)nc3ccccc32)c1OC	-9	-3	24	-12	0	-3
NC(=O)CC(NC(=O)c1ccc(Br)cc1)c1ccc(NCc2ccc(F)c(F)c2)c([N+](=O)[O-])c1 (centres undefined)	5	5	14	58	-17	1
CC(=O)Nc1cc2c(cc1Cl)-c1ccc(F)cc1C2O (centres undefined)	.	.	.	.	.	1
NC(=NCCc1c[nH]c2ccccc12)NC(=O)c1ccc(F)cc1	14	-68	6	33	-5	38*
CC1CCc2cc(F)ccc2N1C(=O)c1cnc2sccn2c1=O (centres undefined)	-7	0	79*	-1	-4	-1
CCC1CCc2sc(C(=O)NCC(c3ccc(OC)cc3)N3CCCC3)cc2C1 (centres undefined)	66*	-20	.	-1	10	-2
SMILES	T cruzi inh	PREPL inhibitor	CHOP inhibitor	CSC inhib	Beta cell apopt	GRIN3A LBD mod
COc1cc(/C=C/C(=O)OCC(=O)Nc2ccccc2Sc2ccc(Cl)cc2)ccc1O	-12	-24	58	16	-5	15*
O=C(O)CN1CCc2ccccc2C1	-11	9	-6	-6	-1	1
Cc1ccc(SCc2nc3ccccc3n2CC(=O)Nc2c(C)cccc2C)cc1	21	6	90*	8	14	-1
CC(C)NC(=O)N(C)C[C@H]1Oc2ccc(NC(=O)Cc3ccccc3)cc2C(=O)N([C@H](C)CO)C[C@@H]1C	.	-4	.	-19	0	-1
CCCOC(=O)c1ccc(Oc2c(-c3ccc(OC)cc3O)n[nH]c2C)cc1	-12	-15	91*	132*	-7	9
Cc1ccccc1NCC(=O)N/N=C/c1c(C)c(C(=O)c2ccc(Cl)cc2)n2ccccc12	35	36	2	-45	-1	12*
Cc1cc(O)c(-c2cc(C(=O)Nc3sc4c(c3C(=O)NCc3ccco3)CCC4)[nH]n2)cc1C	27	12	67	47	5	7
OC1(c2cccc(C(F)(F)F)c2)CCN(c2ccc(-c3ccccc3)nn2)CC1	.	11	85*	5	0	-21
O=C(Oc1cccc2ccccc12)c1cc(Cl)nc2ccccc12	-13	0	25	25	-2	14*
CCN(CC)CCN(C(=O)c1ccc(S(=O)(=O)N2CCCCC2)cc1)c1nc2cc3c(cc2s1)OCO3	63*	15	2	-11	-3	0
O=C(NCCOc1nc(N2CCCCC2)nc(N2CCCCC2)n1)Nc1ccccc1	40	12	63	26	2	-4
COc1cccc(N/C=C/C(=O)c2ccc(C)cc2)c1	-3	-13	.	12	-1	-8
COc1cc(OC)cc(-c2c(-c3cccs3)c3cc(-c4ccn[nH]4)ccc3n2C)c1	.	15	.	87*	3	-10
O=[N+]([O-])c1ccc(S(=O)(=O)NCC(c2cccnc2)N2CCc3ccccc3C2)cc1 (centres undefined)	35	23	.	-2	.	-1
COc1ccccc1N=Nc1ccc(O)c2ncccc12	46	13	.	27	20	-16
COc1cccc(-n2c(SC)nnc2-c2c[nH]c3ccccc23)c1	16	14	25	0	3	-1
COc1cc(OC)c(OC)cc1/C=C1\CCC/C(=C\c2cc(OC)c(OC)cc2OC)C1=O	59*	.	.	.	.	5
C=CCn1c(SCc2c(C)noc2C)nc2sc3c(c2c1=O)CCCCC3	0	3	58	94*	.	1
O=C(COc1ccc(F)cc1Cl)Nc1nc(-c2ccccn2)cs1	76*	16	.	39	8	.
Cc1ccc(-c2ccc(/C=C3\SC(N4CCOCC4)=NC3=O)o2)cc1	66*	43	-21	20	3	1
Nc1c(C=C2C=CC(=O)C=C2)c(=O)nc2sc(CC(=O)N3CCCCC3)nn12	4	28	.	-1	-1	0
O=C(COc1ccccc1)Nc1cccc(-c2nc3cc4ccccc4cc3[nH]2)c1	20	-22	71*	88*	33	26*
Cc1nnsc1C(=O)NC1CCCc2c1cnn2-c1ccc(C(C)(C)C)cc1 (centres undefined)	56*	1	.	31	75*	2
CS(=O)(=O)N1CCN(c2ccc(NC(=O)C(c3ccccc3)c3ccccc3)cc2)CC1	-10	15	39	0	.	-3
